{"source": "paper PMC10692396", "about": "(Acta Pharmaceutica Sinica. B, 2023)", "key": {"[1]": {"system": "U251 GBM xenograft tumors", "test": "U251 subcutaneous xenograft in nude mice", "type": "in vivo", "conditions": "for expression of angiogenic markers CD31 and CD105: U251 tumor tissues; for expression of angiogenic markers CD31 and CD105 / expression of M2 phenotype macrophage marker(s) (CD206): IHC; for expression of M2 phenotype macrophage marker(s) (CD206): tumor tissue; for tumor volume reduced: U251 xenograft"}, "[2]": {"system": "intracranial glioma tumor U87MG", "test": "Intracranial U87MG-luc tumor model in nude mice", "type": "in vivo", "conditions": "for median survival time: control 41 days"}, "[3]": {"system": "M2 markers CD206 and ARG1 in BMDM cells", "test": "In vitro differentiation of BMDMs", "type": "cell-based, mouse", "conditions": "BMDM stimulated with CSF1, IL4, IL13; compound 100 nmol/L, 48 h", "in_short": "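Mouse BMDMs were seeded at 2.5 × 10^6/well and grown 7 days in 10 ng/mL CSF1. CD206 and ARG1 were measured by flow cytometry. Three independent experiments, t-test.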"}, "[4]": {"system": "D283 medulloblastoma xenograft", "test": "D283 subcutaneous xenograft in NOD-SCID mice", "type": "in vivo", "conditions": "oral, 14 days", "in_short": "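D283 cells (5 × 106 in 200 μL, half Matrigel) were injected s.c. into the right flank of NOD-SCID mice. Mice were randomized at about 120 mm3 (n = 9/group) and dosed orally twice daily. Tumor size (caliper) and body weight were taken three times weekly. Mice were euthanized after 14 days of dosing and tumors weighed.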"}, "[5]": {"molecular_target": "VEGFR-1 (Homo sapiens, UniProt P17948)", "sequence (P17948 27-1338)": "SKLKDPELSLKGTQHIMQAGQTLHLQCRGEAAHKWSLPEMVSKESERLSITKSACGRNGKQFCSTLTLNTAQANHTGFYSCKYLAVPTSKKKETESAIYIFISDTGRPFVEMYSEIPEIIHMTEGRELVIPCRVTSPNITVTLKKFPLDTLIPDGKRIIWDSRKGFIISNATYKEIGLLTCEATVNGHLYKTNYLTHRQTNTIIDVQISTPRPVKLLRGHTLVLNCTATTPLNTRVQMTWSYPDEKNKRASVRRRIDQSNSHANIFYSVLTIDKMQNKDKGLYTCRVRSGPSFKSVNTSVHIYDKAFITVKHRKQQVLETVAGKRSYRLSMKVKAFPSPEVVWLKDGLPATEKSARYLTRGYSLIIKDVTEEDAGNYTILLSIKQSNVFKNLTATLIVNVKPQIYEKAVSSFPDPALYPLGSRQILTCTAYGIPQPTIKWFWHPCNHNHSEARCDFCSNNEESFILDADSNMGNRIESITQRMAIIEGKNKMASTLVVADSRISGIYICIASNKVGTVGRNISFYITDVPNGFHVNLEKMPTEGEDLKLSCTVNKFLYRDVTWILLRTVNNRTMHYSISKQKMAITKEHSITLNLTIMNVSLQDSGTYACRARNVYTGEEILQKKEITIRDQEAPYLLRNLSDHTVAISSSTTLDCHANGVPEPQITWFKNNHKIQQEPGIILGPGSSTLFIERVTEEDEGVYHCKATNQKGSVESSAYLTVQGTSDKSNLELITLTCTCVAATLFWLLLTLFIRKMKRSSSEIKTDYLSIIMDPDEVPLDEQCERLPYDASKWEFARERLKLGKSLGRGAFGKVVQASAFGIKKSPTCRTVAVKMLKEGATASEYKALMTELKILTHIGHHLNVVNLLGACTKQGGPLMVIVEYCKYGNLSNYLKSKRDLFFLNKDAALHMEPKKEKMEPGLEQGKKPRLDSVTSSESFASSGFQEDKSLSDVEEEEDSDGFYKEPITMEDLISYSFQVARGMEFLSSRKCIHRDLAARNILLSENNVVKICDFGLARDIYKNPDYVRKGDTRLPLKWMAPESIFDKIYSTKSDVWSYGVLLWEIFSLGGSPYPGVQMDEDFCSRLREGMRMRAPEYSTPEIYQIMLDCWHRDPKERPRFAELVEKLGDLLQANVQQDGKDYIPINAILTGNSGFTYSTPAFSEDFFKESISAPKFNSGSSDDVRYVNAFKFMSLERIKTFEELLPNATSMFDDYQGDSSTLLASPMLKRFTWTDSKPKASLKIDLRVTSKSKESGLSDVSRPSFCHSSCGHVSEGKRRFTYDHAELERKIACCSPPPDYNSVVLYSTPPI", "test": "ELISA kinase assay", "type": "biochemical"}, "[6]": {"molecular_target": "VEGFR-3 (Homo sapiens, UniProt P35916)", "sequence (P35916 25-1363)": "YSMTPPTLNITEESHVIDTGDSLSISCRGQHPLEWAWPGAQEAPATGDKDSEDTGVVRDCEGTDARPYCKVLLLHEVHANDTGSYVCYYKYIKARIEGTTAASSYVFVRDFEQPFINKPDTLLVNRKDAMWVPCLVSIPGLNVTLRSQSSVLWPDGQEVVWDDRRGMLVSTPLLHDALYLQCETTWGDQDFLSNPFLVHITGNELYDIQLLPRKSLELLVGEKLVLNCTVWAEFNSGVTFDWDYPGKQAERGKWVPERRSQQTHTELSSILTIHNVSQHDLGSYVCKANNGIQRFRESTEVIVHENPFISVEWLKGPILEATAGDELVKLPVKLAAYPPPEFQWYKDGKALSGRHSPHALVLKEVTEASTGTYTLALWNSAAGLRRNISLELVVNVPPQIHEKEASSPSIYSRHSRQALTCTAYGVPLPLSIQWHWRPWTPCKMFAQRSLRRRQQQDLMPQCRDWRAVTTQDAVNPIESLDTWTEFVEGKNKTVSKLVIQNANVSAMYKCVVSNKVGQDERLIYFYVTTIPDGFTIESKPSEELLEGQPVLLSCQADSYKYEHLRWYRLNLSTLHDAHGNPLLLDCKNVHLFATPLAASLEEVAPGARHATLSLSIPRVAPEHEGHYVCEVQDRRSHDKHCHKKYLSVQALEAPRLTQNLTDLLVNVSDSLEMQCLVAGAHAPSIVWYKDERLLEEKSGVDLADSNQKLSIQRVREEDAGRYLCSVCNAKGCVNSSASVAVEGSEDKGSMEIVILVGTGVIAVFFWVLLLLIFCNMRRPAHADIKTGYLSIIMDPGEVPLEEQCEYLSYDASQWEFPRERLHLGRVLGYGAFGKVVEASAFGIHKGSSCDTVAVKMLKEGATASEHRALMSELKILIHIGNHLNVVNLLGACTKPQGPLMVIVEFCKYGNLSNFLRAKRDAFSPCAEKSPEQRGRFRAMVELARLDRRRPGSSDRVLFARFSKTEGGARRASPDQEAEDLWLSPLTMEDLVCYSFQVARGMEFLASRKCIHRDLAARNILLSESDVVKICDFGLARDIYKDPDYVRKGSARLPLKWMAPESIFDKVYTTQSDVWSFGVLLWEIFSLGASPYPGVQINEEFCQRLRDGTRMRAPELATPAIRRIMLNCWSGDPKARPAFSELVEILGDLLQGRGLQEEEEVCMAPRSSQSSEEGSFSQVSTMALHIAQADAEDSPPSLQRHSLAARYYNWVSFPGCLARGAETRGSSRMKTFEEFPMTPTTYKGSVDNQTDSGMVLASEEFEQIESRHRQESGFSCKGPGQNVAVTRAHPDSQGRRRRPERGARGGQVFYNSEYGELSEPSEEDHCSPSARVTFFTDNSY", "test": "ELISA kinase assay", "type": "biochemical"}, "[7]": {"molecular_target": "c-Kit (Homo sapiens, UniProt P10721)", "sequence (P10721 26-976)": "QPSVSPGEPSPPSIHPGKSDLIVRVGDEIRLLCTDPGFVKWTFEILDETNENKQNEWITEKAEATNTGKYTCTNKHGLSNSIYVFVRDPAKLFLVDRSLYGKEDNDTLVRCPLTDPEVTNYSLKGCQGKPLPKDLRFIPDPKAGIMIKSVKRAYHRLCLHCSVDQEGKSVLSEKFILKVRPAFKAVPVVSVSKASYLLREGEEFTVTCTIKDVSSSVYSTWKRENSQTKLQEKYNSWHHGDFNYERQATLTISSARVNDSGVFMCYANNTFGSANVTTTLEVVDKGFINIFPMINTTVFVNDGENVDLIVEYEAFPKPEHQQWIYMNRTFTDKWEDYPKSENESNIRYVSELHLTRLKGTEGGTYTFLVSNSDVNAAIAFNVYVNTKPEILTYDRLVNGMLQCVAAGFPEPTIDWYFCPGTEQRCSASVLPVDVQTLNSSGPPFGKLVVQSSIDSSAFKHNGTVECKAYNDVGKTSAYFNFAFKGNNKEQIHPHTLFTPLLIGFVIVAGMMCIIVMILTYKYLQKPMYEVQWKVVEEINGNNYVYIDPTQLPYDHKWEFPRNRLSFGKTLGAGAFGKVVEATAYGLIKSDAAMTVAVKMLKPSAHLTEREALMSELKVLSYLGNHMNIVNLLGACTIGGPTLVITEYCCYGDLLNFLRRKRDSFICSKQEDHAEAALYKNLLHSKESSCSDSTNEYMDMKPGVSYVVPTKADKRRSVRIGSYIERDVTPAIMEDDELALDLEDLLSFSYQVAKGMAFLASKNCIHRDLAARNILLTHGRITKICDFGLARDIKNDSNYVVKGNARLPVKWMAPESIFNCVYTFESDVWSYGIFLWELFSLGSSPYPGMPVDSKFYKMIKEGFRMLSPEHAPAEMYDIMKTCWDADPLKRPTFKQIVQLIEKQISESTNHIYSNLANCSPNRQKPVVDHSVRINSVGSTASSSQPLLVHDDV", "test": "ELISA kinase assay", "type": "biochemical"}, "[8]": {"molecular_target": "c-Kit (D816H) (Homo sapiens, UniProt P10721, D816H)", "sequence (P10721 26-976 D816H)": "as the sequence (P10721 26-976) above, with D791H counted along it", "test": "ELISA kinase assay", "type": "biochemical"}, "[9]": {"molecular_target": "PDGFRα (V561D) (Homo sapiens, UniProt P16234, V561D)", "test": "ELISA kinase assay", "type": "biochemical"}, "[10]": {"molecular_target": "CSF1R (Homo sapiens, UniProt P07333)", "sequence (P07333 20-972)": "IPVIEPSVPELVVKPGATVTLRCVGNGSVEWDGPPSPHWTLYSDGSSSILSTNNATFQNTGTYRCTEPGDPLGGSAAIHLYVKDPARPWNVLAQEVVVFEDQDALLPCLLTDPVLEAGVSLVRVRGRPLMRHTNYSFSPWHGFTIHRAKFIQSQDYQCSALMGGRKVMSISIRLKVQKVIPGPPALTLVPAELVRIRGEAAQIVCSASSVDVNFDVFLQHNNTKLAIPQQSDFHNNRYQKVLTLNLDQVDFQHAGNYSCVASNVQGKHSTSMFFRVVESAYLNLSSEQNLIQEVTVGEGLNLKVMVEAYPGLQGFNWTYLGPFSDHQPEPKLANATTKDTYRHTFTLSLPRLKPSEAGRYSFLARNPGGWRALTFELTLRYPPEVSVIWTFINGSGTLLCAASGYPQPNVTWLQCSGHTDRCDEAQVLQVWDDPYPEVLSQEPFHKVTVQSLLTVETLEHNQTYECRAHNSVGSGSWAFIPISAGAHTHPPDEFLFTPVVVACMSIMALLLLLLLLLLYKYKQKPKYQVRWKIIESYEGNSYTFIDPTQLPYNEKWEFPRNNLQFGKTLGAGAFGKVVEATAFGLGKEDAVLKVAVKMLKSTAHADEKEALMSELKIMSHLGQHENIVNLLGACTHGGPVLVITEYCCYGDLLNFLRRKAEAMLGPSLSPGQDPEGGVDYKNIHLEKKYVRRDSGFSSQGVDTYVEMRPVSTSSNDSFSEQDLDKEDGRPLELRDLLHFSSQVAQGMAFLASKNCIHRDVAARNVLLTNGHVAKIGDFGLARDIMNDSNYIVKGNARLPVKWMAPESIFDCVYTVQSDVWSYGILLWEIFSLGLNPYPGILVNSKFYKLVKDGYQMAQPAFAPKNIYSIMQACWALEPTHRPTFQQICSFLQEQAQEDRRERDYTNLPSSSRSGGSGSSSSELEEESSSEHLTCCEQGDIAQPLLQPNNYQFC", "test": "Surface plasmon resonance", "type": "binding", "conditions": "Biacore 8K, protein immobilized on CM5 chip", "in_short": "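Human CSF1R was directly immobilized on a CM5 chip (Biacore 8K), with test compound as analyte. Multi-cycle kinetics used 180 s injection and 180 s dissociation.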"}, "[11]": {"system": "panel of 328 kinases", "test": "Kinase profiling, whole panel", "type": "biochemical, human", "conditions": "0.1 μmol/L SYHA1813"}, "[12]": {"system": "HUVEC", "test": "VEGF-stimulated cell viability", "type": "cell-based", "conditions": "Homo sapiens, 72 h, read-out: IC50 HUVEC cell viability"}, "[13]": {"system": "phosphorylation of CSF1R", "test": "Western blot of CSF1R signaling in BMDM", "type": "cell-based, mouse", "conditions": "BMDM cells, CSF1 stimulation", "in_short": "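Fresh mouse BMDMs (2.5 × 10^6/well) were grown 7 days with 10 ng/mL CSF1, with a medium change at day 3. Cells were serum-starved 6 h, given test compound for 2 h, then stimulated with 50 ng/mL CSF1 for 15 min. BCA-normalized SDS lysates were blotted for p-CSF1R, CSF1R, p-AKT and AKT. Densitometry was normalized to tubulin across three independent repeats.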"}, "[14]": {"system": "tube formation of HUVECs", "test": "Tube formation assay", "type": "cell-based, Human", "conditions": "VEGF 100 ng/mL, 8 h, concentration-dependent", "in_short": "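HUVECs were starved 24 h, then seeded at 20,000 cells/well on growth-factor-reduced Matrigel. Graded test compound concentrations and VEGF (final 100 ng/mL) were added for 8 h. Tubes were photographed through a stereoscope at 4×.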"}, "[15]": {"system": "neovascularization in chick embryos", "test": "Chicken chorioallantoic membrane", "type": "in vivo", "conditions": "CAM assay, 48 h", "in_short": "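Fertilized eggs were incubated 7 days at 37 °C, 50% humidity. Suction at the broad end made a false air sac, and a 1 cm2 shell window was opened. Glass coverslips (0.5 cm × 0.5 cm) soaked in test compound or vehicle were laid between preexisting vessels, followed by a further 48 h incubation. Neovascular zones beside the coverslips were photographed under a stereomicroscope.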"}, "[16]": {"test": "Pharmacokinetics and brain distribution", "type": "in vivo, CD-1 mice", "conditions": "male, CD-1, mouse, po, 10 mg/kg", "in_short": "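Thirty male CD-1 mice were split into six groups, one per sampling time (0.5, 1, 2, 4, 8, 24 h), after a single oral 10 mg/kg dose. Plasma was taken from retro-orbital blood. Brains were collected after intracardial perfusion, rinsed in saline, blotted, weighed and homogenized in MeOH-ACN (1/1, 5 mL/g tissue).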"}, "[17]": {"system": "mouse glioma GL261-luc", "test": "Intracranial GL261-luc model in immunocompetent mice", "type": "in vivo, C57BL/6 mice", "in_short": "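Male C57BL/6 mice aged 4–6 weeks received 2 × 10^5 GL261-luc cells intracranially into the right frontal lobe. About 5 days after inoculation, mice were randomized by IVIS bioluminescence. Brain signal was then imaged once or twice weekly.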"}, "[18]": {"system": "DBT mouse glioma", "test": "DBT subcutaneous model in immunocompetent mice", "type": "in vivo, BALB/c mice", "conditions": "10 mg/kg twice daily", "in_short": "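BALB/c mice received 5 × 10^6 DBT cells in 200 μL PBS s.c. in the right flank. At about 120 mm3 they were randomized to control or 10 mg/kg (n = 6/group), dosed orally twice daily. Tumor size and body weight were measured three times weekly, and growth was expressed as RTV, mean ± SEM. CD8 was stained by IHC and scored by the multiplicative quick score method.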"}, "[19]": {"system": "DBT mouse glioma", "test": "DBT model, combination with anti-PD-1", "type": "in vivo, BALB/c mice", "conditions": "SYHA1813 5 mg/kg p.o. twice daily, anti-PD-1 200 μg i.p. twice a week, or both"}, "[20]": {"system": "recurrent high-grade glioma", "test": "First-in-human phase I trial", "type": "in vivo, patients"}, "[21]": {"system": "glioma cell lines", "test": "Cell viability", "type": "cell-based", "conditions": "read-out: IC50 against glioma cell lines", "in_short": "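GL261, DBT, D283, U87MG and U251 cells were plated, left overnight, then given a range of test compound concentrations for 72 h at 37 °C, 5% CO2. Growth was read by CCK-8. D283 was grown in MEM with 10% FBS, 1% NEAA and 1% NaP. Lines were STR-authenticated.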"}, "[22]": {"system": "cells with high expression of Aurora-B", "test": "Cytotoxicity in Aurora-B high cells", "type": "cell-based", "conditions": "data not shown"}, "[23]": {"system": "phosphorylation of RET in tumor tissue", "test": "RET phosphorylation in tumor tissue", "type": "in vivo", "conditions": "data not shown"}}}
{"molecule": "CNC(=O)c1ccccc1Sc1ccc2c(/C=C/c3ccccn3)n[nH]c2c1", "note": "[Axitinib, reference compound]", "values": [{"measurement": "expression of angiogenic markers CD31 and CD105", "setting": "[1]", "result": "effectively suppressed"}, {"measurement": "expression of M2 phenotype macrophage marker(s) (CD206)", "setting": "[1]", "result": "no significant changes"}, {"measurement": "median survival time", "setting": "[2]; 40 mg/kg orally twice daily", "result": 41, "unit": "days"}]}
{"molecule": "FC(F)(F)c1ccc(CNc2ccc(Cc3c[nH]c4ncc(Cl)cc34)cn2)cn1", "note": "[PLX3397, reference compound]", "values": [{"measurement": "expression of M2 markers CD206 and ARG1", "setting": "[3]", "result": "significant decrease"}]}
{"molecule": "Cn1nnc2c(C(N)=O)ncn2c1=O", "note": "[TMZ, temozolomide, reference compound]", "values": [{"measurement": "tumor growth in D283 xenograft", "setting": "[4]", "result": "dramatically insensitive"}]}
{"molecule": "Cc1cc(NC(=O)c2cccc3cc(-c4cccc5[nH]nc(N)c45)ccc23)ccc1F", "note": "[SYHA1813, 6-(3-amino-1H-indazol-4-yl)-N-(4-fluoro-3-methylphenyl)-1-naphthamide]", "values": [{"measurement": "IC50", "setting": "[5]", "result": 2.8, "unit": "nM"}, {"measurement": "IC50", "setting": "[6]", "result": 4.3, "unit": "nM"}, {"measurement": "IC50", "setting": "[7]", "result": 162, "unit": "nM"}, {"measurement": "IC50", "setting": "[8]", "result": 134, "unit": "nM"}, {"measurement": "IC50", "setting": "[9]", "result": 2.4, "unit": "nM"}, {"measurement": "SPR binding to CSF1R", "setting": "[10]", "result": "robust binding signal"}, {"measurement": "inhibition relative to the control, most of the kinases", "setting": "[11]", "result": "less than 80%"}, {"measurement": "IC50", "setting": "[12]", "result": 13, "unit": "nM"}, {"measurement": "phosphorylation of CSF1R and activation of downstream AKT", "setting": "[13]", "result": "dramatically blocked"}, {"measurement": "expression of M2 markers CD206 and ARG1", "setting": "[3]", "result": "significant decrease"}, {"measurement": "tube formation of HUVECs", "setting": "[14]", "result": "considerably blocked"}, {"measurement": "neovascularization in chick embryos", "setting": "[15]", "result": "significantly inhibited"}, {"measurement": "tumor volume reduced", "setting": "[1]; 5 mg/kg orally twice daily", "result": 67.7, "unit": "%"}, {"measurement": "tumor volume reduced", "setting": "[1]; 10 mg/kg orally twice daily", "result": 81.0, "unit": "%"}, {"measurement": "body weight of the animals", "setting": "[1]; U251, U87MG and D283 xenograft models", "result": "not significantly changed"}, {"measurement": "expression of angiogenic markers CD31 and CD105", "setting": "[1]", "result": "dramatically reduced"}, {"measurement": "expression of M2 phenotype macrophage marker(s) (CD206)", "setting": "[1]", "result": "significantly inhibited"}, {"measurement": "tumor growth in D283 xenograft", "setting": "[4]", "result": "effectively inhibited tumor growth"}, {"measurement": "Cmax", "setting": "[16]; brain", "result": 1210, "unit": "ng/g"}, {"measurement": "AUC(0-t)", "setting": "[16]; plasma", "result": 4540, "unit": "ng·h/mL"}, {"measurement": "Cmax", "setting": "[16]; plasma", "result": 1420, "unit": "ng/mL"}, {"measurement": "median survival time", "setting": "[2]; 20 mg/kg orally twice daily", "result": 54, "unit": "days"}, {"measurement": "first death of mice", "setting": "[2]; 40 mg/kg group, control Day 31", "result": 43, "unit": "days"}, {"measurement": "death of the last mouse", "setting": "[2]; 40 mg/kg group, control Day 52", "result": 75, "unit": "days"}, {"measurement": "median survival time", "setting": "[2]; 40 mg/kg orally twice daily", "result": 58.5, "unit": "days"}, {"measurement": "median survival time", "setting": "[17]", "result": "prolonged median survival time"}, {"measurement": "tumor growth of DBT glioma and tumor weight", "setting": "[18]; BALB/c mice", "result": "suppressed"}, {"measurement": "CD8+ T cells in tumor tissue", "setting": "[18]; IHC", "result": "dramatically increased"}, {"measurement": "tumor growth", "setting": "[19]", "result": "slightly inhibited"}, {"measurement": "Response Assessment in Neuro-Oncology (RANO)", "setting": "[20]; 5 mg once daily, 4 cycles, recurrent anaplastic oligodendrocytoma patient", "result": "stable disease"}, {"measurement": "contrast-enhancement on T1-weighted images and vasogenic edema on FLAIR images", "setting": "[20]; 15 mg/day, recurrent GBM (WHO IV) patient, first follow-up", "result": "drastic reduction"}, {"measurement": "IC50", "setting": "[21]", "result": "> 20000", "unit": "nM"}, {"measurement": "cytotoxicity to cells with high expression of Aurora-B", "setting": "[22]", "result": "no apparent cytotoxicity"}, {"measurement": "phosphorylation of RET in tumor tissue", "setting": "[23]", "result": "rarely inhibited"}]}
